# According to ChEMBL document CHEMBL2046366, “Design, synthesis and biological evaluation of novel imidazopyridines as potential antidiabetic GSK3β inhibitors” (Bioorg Med Chem Lett, 2012):
# Legend:
# [1] = Metabolic stability in mouse liver microsome after 45 mins by mass spectroscopy; type: ADME; settings: liver microsomes, read-out: Stability
# How it was run: (§1)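 Compound incubated with human or mouse liver microsomes at 37 °C for 45 min. Percent compound remaining was measured by mass spectrometry.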
# [2] = Metabolic stability in human liver microsome after 45 mins by mass spectroscopy; type: ADME; settings: liver microsomes, read-out: Stability; how it was run: as §1
# [3] = AUC in ICR mouse at 27.3 mg/kg, po; type: ADME, organism-based; parameters: dose 27.3 mg/kg, route oral; settings: plasma
# How it was run: (§2)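 Single oral dose of 27.3 mg kg^-1, given as HCl salt formulation, to male ICR mice (n = 2). AUC, Cmax and Tmax were derived from plasma concentration–time data.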
# [4] = Cmax in ICR mouse at 27.3 mg/kg, po; type: ADME, organism-based; parameters: dose 27.3 mg/kg, route oral; settings: in vivo; how it was run: as §2
# [5] = Tmax in ICR mouse at 27.3 mg/kg, po; type: ADME, organism-based; parameters: dose 27.3 mg/kg, route oral; settings: in vivo; how it was run: as §2
remaining at 0.75 h [1] [%],remaining at 0.75 h [2] [%],AUC [3] [ng·h/mL],Cmax [4] [ng/mL],Tmax [5] [h],Compound
70,,,,,O=C(Nc1cccnc1)c1ccnc2[nH]c(-c3ccc(F)cc3)nc12
36,38,,,,CCOc1ccncc1NC(=O)c1ccnc2[nH]c(-c3ccc(F)cc3)nc12
,,27,,,COc1ccncc1NC(=O)c1ccnc2[nH]c(-c3cccc(Cl)c3)nc12.Cl
46.7,36.5,,,,COc1ccncc1NC(=O)c1ccnc2[nH]c(-c3cccc(Cl)c3)nc12
47.4,33.3,,,,Cc1ccc(NC(=O)c2ccnc3[nH]c(-c4ccc(F)cc4)nc23)cn1
,,645,496,0.5,COc1ccc(-c2nc3c(C(=O)Nc4cnccc4C)ccnc3[nH]2)cc1.Cl
6.4,23.8,,,,CCOc1ccncc1NC(=O)c1ccnc2[nH]c(-c3cccc(OC)c3)nc12
6.6,4,,,,COc1cccc(-c2nc3c(C(=O)Nc4cnccc4C)ccnc3[nH]2)c1
56.8,51.4,,,,COc1ccc(-c2nc3c(C(=O)Nc4cnccc4C)ccnc3[nH]2)cc1
87,71,,,,COc1ccncc1NC(=O)c1ccnc2[nH]c(-c3ccc(F)cc3)nc12
,,2400,843,3,Cc1ccc(NC(=O)c2ccnc3[nH]c(-c4ccc(F)cc4)nc23)cn1.Cl
,,545,228,1,COc1ccncc1NC(=O)c1ccnc2[nH]c(-c3ccc(F)cc3)nc12.Cl

# Second part, the molecule before the results:
Compound,remaining at 0.75 h [1] [%],remaining at 0.75 h [2] [%],AUC [3] [ng·h/mL],Cmax [4] [ng/mL],Tmax [5] [h]
CS(=O)(=O)Nc1ccc(CCNC(=O)c2ccnc3[nH]c(-c4cccs4)nc23)cc1,2.2,36.8,,,
Cc1ccncc1NC(=O)c1ccnc2[nH]c(N3CCC(c4ccccc4)C3)nc12 (centres undefined),28.9,36.5,,,
CS(=O)(=O)Nc1ccc(CCNC(=O)c2ccnc3[nH]c(-c4ccc(F)cc4)nc23)cc1,0.8,13,,,
O=C(NCCCc1ccc(Cl)nc1)c1ccnc2[nH]c(-c3ccc(F)cc3)nc12,4.2,25.7,,,
CCOc1ccncc1NC(=O)c1ccnc2[nH]c(-c3cccnc3)nc12,6.3,6.5,,,
CS(=O)(=O)Nc1ccc(CCNC(=O)c2ccnc3[nH]c(-c4ccoc4)nc23)cc1,5.2,47,,,
Cc1ccncc1NC(=O)c1ccnc2[nH]c(N3CCC(c4ccccc4)C3)nc12.Cl (centres undefined),,,39,,
CS(=O)(=O)Nc1ccc(CCNC(=O)c2ccnc3[nH]c(-c4ccc(Cl)cc4)nc23)cc1,70.2,86.6,,,
O=C(NCCc1cccc(O)c1)c1ccnc2[nH]c(-c3ccc(F)cc3)nc12,11.1,12.1,,,
CN(C)S(=O)(=O)Nc1ccc(CCNC(=O)c2ccnc3[nH]c(-c4ccsc4)nc23)cc1,1.6,13.3,,,
CN(C)S(=O)(=O)Nc1ccc(CCNC(=O)c2ccnc3[nH]c(-c4ccc(F)cc4)nc23)cc1,1,7.4,,,
O=C(NCCc1ccc(F)nc1)c1ccnc2nc(-c3ccc(F)cc3)[nH]c12,2.9,9.4,,,
COc1ccncc1NC(=O)c1ccnc2nc(-c3ccncc3)[nH]c12,27,96,,,
CCN(CC)c1ccc(-c2nc3c(C(=O)Nc4cnccc4C)ccnc3[nH]2)cc1,0,0,,,
O=C(NCCc1cccnc1Cl)c1ccnc2[nH]c(-c3ccoc3)nc12,1.5,26.5,,,
